From PubChem BioAssay AID602319 (The Scripps Research Institute Molecular Screening Center, 2012)
Calls of active or inactive are those of the source.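 The calls were made as follows: active = inhibition of at least 50% at 0.01 µM compound; inactive = the rest.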

Target: Monoacylglycerol lipase ABHD6 (Mus musculus) (UniProt Q8R2Y0)
Assay: ABHD6 inhibition in mouse proteome, late-stage follow-up, selectivity assay for DAGLb inhibitor project, biochemical, gel-based competitive ABPP, fluorescence, in vitro (AID 602319)
Conditions: Neuro-2A membrane proteome, HT-01 probe, stronger effect = higher value
How it was run: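 System: Neuro-2A cell membrane proteome, native mouse ABHD6 / Input: proteome 1 mg/mL / Measure: % inhibition relative to DMSO control / Signal: SDS-PAGE with in-gel fluorescence scan, band integrated optical density / Timing: 30 min compound, 30 min probe, 37 °C / Buffer or medium: Dulbecco's phosphate-buffered saline (DPBS)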

Chain of Monoacylglycerol lipase ABHD6 (Mus musculus) (Q8R2Y0 whole entry, looked up): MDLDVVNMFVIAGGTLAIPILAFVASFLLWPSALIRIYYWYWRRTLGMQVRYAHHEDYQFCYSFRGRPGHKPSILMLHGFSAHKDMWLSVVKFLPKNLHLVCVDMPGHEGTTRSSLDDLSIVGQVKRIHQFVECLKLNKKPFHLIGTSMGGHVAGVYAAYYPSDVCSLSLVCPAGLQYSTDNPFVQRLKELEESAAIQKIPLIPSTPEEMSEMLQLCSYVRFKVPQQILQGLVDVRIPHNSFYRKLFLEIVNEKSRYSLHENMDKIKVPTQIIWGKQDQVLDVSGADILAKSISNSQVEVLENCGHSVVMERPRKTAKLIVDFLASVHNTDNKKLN

Row | SMILES | inhibition (ABHD6 inhibition, at 0.001 µM) | inhibition (at 0.01 µM)
1 | O=C(c1ccc(-c2ccc(-c3cn(C(=O)N4CCCCC4Cc4ccccc4)nn3)cc2)cc1)N1CCCCC1 (centres undefined) | 9% | 79%
2 | O=C(O)c1cccc(-c2ccc(-c3cn(C(=O)N4CCCCC4c4ccccc4)nn3)cc2)c1 (centres undefined) | 36% | 100%
3 | O=C(c1ccc(-c2ccc(-c3cn(C(=O)N4CCCCC4c4ccccc4)nn3)cc2)cc1)N1CCCCC1 (centres undefined) | 35% | 94%
4 | COc1ccccc1-c1ccc(-c2cn(C(=O)N3CCCCC3c3ccccc3)nn2)cc1 (centres undefined) | 32% | 90%
5 | NC(=O)c1ccc(-c2ccc(-c3cn(C(=O)N4CCCCC4c4ccccc4)nn3)cc2)cc1 (centres undefined) | 17% | 27% (inactive)
6 | COc1ccc(-c2ccc(-c3cn(C(=O)N4CCCCC4c4ccccc4)nn3)cc2)cc1 (centres undefined) | 8% | 18% (inactive)
7 | O=C(N1CCCCC1c1ccccc1)n1cc(-c2ccc(-c3ccccc3CO)cc2)nn1 (centres undefined) | 38% | 98%
8 | O=C(O)c1ccc(-c2ccc(-c3cn(C(=O)N4CCCCC4CCc4ccccc4)nn3)cc2)cc1 (centres undefined) | 7% | 10% (inactive)
9 | COc1ccccc1-c1ccc(-c2cn(C(=O)N3CCC(Cc4ccccc4)CC3)nn2)cc1 | 78% | 100%
10 | COc1ccccc1-c1ccc(-c2cn(C(=O)N3CCCC(Cc4ccccc4)C3)nn2)cc1 (centres undefined) | 53% | 100%
11 | O=C(N1CCCCC1c1ccccc1)n1cc(-c2ccc(-c3ccccc3)cc2)nn1 (centres undefined) | 18% | 66%
12 | O=C(N1CCCCC1c1ccccc1)n1cc(-c2ccc(-c3ccc(CO)cc3)cc2)nn1 (centres undefined) | 18% | 47% (inactive)
13 | O=C(N1CCCCC1c1ccccc1)n1cc(C(O)(c2ccccc2)c2ccccc2)nn1 (centres undefined) | 32% | 47% (inactive)
14 | COc1ccccc1-c1ccc(-c2cn(C(=O)N3CCCCC3CCc3ccccc3)nn2)cc1 (centres undefined) | 27% | 70%
15 | O=C(N1CCCCC1Cc1ccccc1)n1cc(-c2ccc(-c3cccc(CO)c3)cc2)nn1 (centres undefined) | 41% | 90%
16 | O=C(N1CCCCC1CCc1ccccc1)n1cc(-c2ccc(-c3ccccc3)cc2)nn1 (centres undefined) | 21% | 40% (inactive)
17 | O=C(O)c1cccc(-c2ccc(-c3cn(C(=O)N4CCCCC4CCc4ccccc4)nn3)cc2)c1 (centres undefined) | 33% | 94%
